The values below come from ChEMBL document CHEMBL1153534, “Design and synthesis of androgen receptor antagonists with bulky side chains for overcoming antiandrogen resistance” (J Med Chem, 2009).

The subject of one test is LNCaP. The test is described as follows: Suppression of DHT-stimulated growth of human LNCAP cells after 72 hrs. The class given is functional, cell-based.
The target of test [1] is T1, Progesterone receptor (Homo sapiens) (UniProt P06401).
T1 sequence (whole entry): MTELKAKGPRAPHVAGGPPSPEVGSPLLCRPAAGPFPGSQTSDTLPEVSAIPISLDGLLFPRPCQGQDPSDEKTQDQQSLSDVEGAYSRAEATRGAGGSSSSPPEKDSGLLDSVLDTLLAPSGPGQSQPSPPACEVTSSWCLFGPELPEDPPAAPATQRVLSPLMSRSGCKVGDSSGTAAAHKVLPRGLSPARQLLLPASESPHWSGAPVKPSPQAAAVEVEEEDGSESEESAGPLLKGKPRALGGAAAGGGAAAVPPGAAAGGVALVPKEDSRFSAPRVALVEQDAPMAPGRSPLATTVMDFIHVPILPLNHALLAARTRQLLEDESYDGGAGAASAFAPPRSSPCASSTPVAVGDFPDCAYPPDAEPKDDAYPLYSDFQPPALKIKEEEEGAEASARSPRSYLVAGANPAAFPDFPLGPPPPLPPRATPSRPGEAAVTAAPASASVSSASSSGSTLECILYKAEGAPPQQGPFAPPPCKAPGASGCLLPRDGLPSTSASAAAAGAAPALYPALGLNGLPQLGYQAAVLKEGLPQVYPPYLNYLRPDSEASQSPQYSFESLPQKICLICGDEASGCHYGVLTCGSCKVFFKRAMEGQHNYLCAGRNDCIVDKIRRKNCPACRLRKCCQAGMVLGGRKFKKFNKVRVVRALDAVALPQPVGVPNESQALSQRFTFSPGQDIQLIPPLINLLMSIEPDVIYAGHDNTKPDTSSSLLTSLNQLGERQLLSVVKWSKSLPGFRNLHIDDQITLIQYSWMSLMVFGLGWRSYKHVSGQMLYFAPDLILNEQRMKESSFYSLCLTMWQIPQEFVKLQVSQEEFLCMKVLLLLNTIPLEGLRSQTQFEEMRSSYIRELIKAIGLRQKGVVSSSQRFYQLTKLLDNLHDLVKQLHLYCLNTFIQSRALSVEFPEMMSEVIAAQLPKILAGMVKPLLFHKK
The test can be described thus: Antagonist activity at human PR B-form expressed in human PC3 cells assessed as inhibition of R5020-induced transactivation at 0.1 uM after 24 hrs by luciferase reporter gene assay. The test is classed as functional, cell-based. As to conditions: PC-3. The procedure, abridged:
(§1)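 PC-3 cells carrying a luciferase reporter for transactivation by the human PR B form. Antagonist mode used 10 nM R5020 as the agonist. Agonist mode ran in the absence of R5020. Luciferase read-out.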

The test system of test [2] is T2, Androgen receptor (Homo sapiens), P10275 [W742C].
T2 sequence (whole entry): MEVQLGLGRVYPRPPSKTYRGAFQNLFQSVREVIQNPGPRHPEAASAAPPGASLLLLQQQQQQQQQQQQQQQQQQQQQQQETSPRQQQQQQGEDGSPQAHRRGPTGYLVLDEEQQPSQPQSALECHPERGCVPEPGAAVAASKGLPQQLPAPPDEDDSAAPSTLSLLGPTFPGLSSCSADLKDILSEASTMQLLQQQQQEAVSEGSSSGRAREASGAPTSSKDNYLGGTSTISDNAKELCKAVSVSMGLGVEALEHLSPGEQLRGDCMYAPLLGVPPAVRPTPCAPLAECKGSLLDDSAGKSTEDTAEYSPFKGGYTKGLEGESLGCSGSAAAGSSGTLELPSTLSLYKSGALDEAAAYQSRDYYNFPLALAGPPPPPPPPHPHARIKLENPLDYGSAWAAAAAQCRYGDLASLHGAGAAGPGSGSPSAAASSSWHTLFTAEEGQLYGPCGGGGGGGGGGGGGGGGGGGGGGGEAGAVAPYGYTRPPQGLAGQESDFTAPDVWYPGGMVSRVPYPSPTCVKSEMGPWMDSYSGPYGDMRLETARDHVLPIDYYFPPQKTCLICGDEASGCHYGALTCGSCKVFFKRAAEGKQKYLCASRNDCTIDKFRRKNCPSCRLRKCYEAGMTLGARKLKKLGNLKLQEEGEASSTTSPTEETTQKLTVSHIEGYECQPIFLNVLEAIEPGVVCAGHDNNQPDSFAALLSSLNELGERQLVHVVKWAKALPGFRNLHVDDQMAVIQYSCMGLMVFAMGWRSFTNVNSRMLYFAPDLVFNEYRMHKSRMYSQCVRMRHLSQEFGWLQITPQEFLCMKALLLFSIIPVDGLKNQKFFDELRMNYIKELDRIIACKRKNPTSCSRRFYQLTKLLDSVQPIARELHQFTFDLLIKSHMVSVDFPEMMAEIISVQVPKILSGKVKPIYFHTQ
The test is described as follows: Activity in human PC3 cells expressing androgen receptor W741C mutant assessed as ARE-dependent transactivation at 0.1 uM after 24 hrs by luciferase reporter gene assay in absence of DHT. As to conditions: PC-3. The test is classed as cell-based. The essentials:
(§2)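 PC-3 cells, which lack endogenous AR, transiently transfected with plasmids expressing human AR (WT, T877A, W741C or H874Y) plus an ARE-driven MMTV-luc reporter. Cells were treated with or without 0.1 nM DHT. Firefly luciferase was standardized to a Renilla control and normalized to the 0.1 nM DHT signal. Mean ± sd.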

For test [3], the target named is T1, Progesterone receptor (Homo sapiens). The test can be described thus: Agonist activity at human PR B-form expressed in human PC3 cells assessed as receptor transactivation at 0.1 uM after 24 hrs by luciferase reporter gene assay. The conditions noted are these: PC-3. The class given is functional, cell-based. The essentials: as §1
(In general: In a reporter assay the amount or activity of a reporter protein is the signal.)

Test [4] relates to PC-3. The test is described as follows: Activity in human PC3 cells expressing androgen receptor H874Y mutant assessed as ARE-dependent transactivation at 1 uM after 24 hrs by luciferase reporter gene assay in absence of DHT. The class given is cell-based. The essentials:
as §2

Test [5] has as its system PC-3. The test is described as follows: Antiandrogenic activity in human PC3 cells expressing androgen receptor H874Y mutant assessed as inhibition of DHT-induced ARE-dependent transactivation at 1 uM after 24 hrs by luciferase reporter gene assay. The test is classed as cell-based. The essentials:
as §2

Activity calls are given as the source filed them. The calls are words filed in the database; no cut-off is given here.

With `COc1cc(/C=C(\C(=O)/C=C/C2=C(C)CCCC2(C)C)C(=O)/C=C/c2ccc(O)c(OC)c2)ccc1O`, the Activity entry in the test with LNCaP was “Dose-dependent effect”. The result (in test [1]; in test [2]; in test [3]; in the test on PC-3 [4]) was inactive. Further, the result in the test with PC-3 [5] was Active.
